Rows were chosen to be rich in hits. Some 1.8% of all compounds tested hit in one or more screens of this group.
PHOSPHO1 block = PubChem AID 1565. recombinant PHOSPHO1, absorbance phosphatase assay. inhibition, % at 13.3 µM. 290,000 tested, 1.1% active. Phosphoethanolamine/phosphocholine phosphatase (Homo sapiens), Q8TCT1; in the data active means inhibition above about 60%
Target sequence (Q8TCT1 whole entry, looked up): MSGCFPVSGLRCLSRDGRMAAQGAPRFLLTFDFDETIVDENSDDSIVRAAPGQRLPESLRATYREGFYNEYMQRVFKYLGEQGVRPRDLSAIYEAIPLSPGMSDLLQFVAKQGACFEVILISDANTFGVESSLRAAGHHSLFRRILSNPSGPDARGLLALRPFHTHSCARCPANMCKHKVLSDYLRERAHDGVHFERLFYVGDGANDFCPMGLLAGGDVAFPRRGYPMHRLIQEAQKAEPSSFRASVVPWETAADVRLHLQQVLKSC
APOBEC3A inh = APOBEC3A ssDNA deaminase inhibitors, primary screen, selectivity assay for APOBEC3G inhibitor project, biochemical, FAM/TAMRA oligo cleavage fluorescence | 330,000 tested, 0.41% active | inhibition, % at 20 µM | recombinant A3A, FAM/TAMRA ssDNA deamination fluorescence | DNA dC->dU-editing enzyme APOBEC-3A (Homo sapiens), P31941;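 active means at least 40% inhibition at 20 µM here, with at most 30% in a related deaminase screen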;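 further: plate controls were A3A with DMSO for no effect and wells lacking A3A enzyme for full effect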
Target sequence (P31941 whole entry, looked up): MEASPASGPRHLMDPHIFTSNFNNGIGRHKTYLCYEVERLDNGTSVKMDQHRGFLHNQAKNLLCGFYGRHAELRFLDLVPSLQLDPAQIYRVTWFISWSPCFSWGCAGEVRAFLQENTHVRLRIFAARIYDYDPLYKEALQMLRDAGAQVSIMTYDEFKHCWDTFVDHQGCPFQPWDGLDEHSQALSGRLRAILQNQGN
Tb MetRS inh = T. brucei MetRS inhibitors, primary screen, biochemical, luminescence | methionyl-tRNA synthetase (Trypanosoma brucei brucei) | purified T. brucei MetRS, ATP depletion, Kinase-Glo luminescence | inhibition, % at 11.9 µM | 360,000 tested, 0.4% active | AID 624268, 2012;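 active means inhibition above a per-plate cutoff of the control wells' mean inhibition plus 3 SD, cut at about 5.5% in these data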;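 further: 0% = DMSO wells median and 100% = median of wells with control inhibitor compound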
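assay system = parasite MetRS enzyme | timing = 15 min preincubation, 2 h reaction, all 25 °C | evaluation = percent inhibition relative to median high and low control wells | medium = HEPES buffer containing pyrophosphatase, BSA, spermine, DTT | compound = single dose, 11.9 µM final nominal, 0.9% final DMSO | detection = Kinase-Glo luminescence, ATP depletion format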
p-CIP stab down = p/CIP-EGFP fusion destabilizers, primary screen, fluorescence, F442A cells; Q05BA5; 16 h; decrease of EGFP signal, % at 10 µM; 290,000 tested, 0.01% active; AID 1984, 2009;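 active means EGFP signal decrease of at least 30% at 10 µM or well 3 SD below plate mean, unless failing retest; inactive means the rest, including hits failing retest or dose response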
A3G deaminase = APOBEC3G DNA deaminase inhibitors, primary screen, biochemical, fluorescence, single-stranded DNA substrate, uHTS; recombinant A3G, ssDNA deamination FAM/TAMRA fluorescence; inhibition, % at 20 µM; 330,000 tested, 0.28% active;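 active means inhibition of at least 40% at 20 µM, with no more than 30% in the related APOBEC3A deaminase screen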;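 further: plate controls were DMSO wells with A3G for no effect and wells lacking A3G enzyme for full effect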
* marks the source's active call; other numbers are inactive results.

`N#CC1=C2SCN(Cc3ccco3)CN2C(=O)CC1c1cccc2ccccc12` (stereo not given) gave PHOSPHO1 block 39, APOBEC3A inh -3, Tb MetRS inh 0, p-CIP stab down 8 and A3G deaminase 5.
`CCC(C)C(=O)Nc1nc(C)c(-c2csc(Nc3cc(Cl)ccc3OC)n2)s1` (stereo not given) gave PHOSPHO1 block 91*, APOBEC3A inh 0, Tb MetRS inh 0, p-CIP stab down -2 and A3G deaminase -9.
Screening O=C(c1ccco1)[C@@H]1[C@@H]2C(=O)N(c3ccc(F)cc3)C(=O)[C@@H]2C2c3ccccc3C=CN21 (stereo not given in full) returned PHOSPHO1 block 55, APOBEC3A inh -7, p-CIP stab down -22 and A3G deaminase 0.
CCOc1ccccc1NC(=O)c1ccc2c(=O)n3c(nc2c1)CCCCC3 was read as PHOSPHO1 block 75*, APOBEC3A inh 0, Tb MetRS inh 1, p-CIP stab down 8 and A3G deaminase -3.
CCC1CC2(C)NC(=O)c3c(sc4c3CC(C)(C)OC4)N2C1=O (stereo not given) was read as PHOSPHO1 block 84*, APOBEC3A inh -3, Tb MetRS inh 0, p-CIP stab down -8 and A3G deaminase 15.
CN1CSC2=C(C#N)C(c3cccc(OCc4ccccc4)c3)CC(=O)N2C1 (stereo not given) was read as PHOSPHO1 block 20, APOBEC3A inh 2, Tb MetRS inh -2, p-CIP stab down 1 and A3G deaminase -1.
`CC(=O)OCCCN1C(=O)c2ccc(Br)cc2C1=O` gave PHOSPHO1 block 14, APOBEC3A inh 0, Tb MetRS inh -1, p-CIP stab down 7 and A3G deaminase -3.
`COc1ccc(-c2nn(-c3ccccc3)cc2/C=C/C(=O)OCC(=O)Nc2ccccc2C#N)cc1` gave PHOSPHO1 block 34, APOBEC3A inh -1, Tb MetRS inh -1, p-CIP stab down -16 and A3G deaminase -13.
S=C(NCc1ccco1)Nc1ccc(Cl)c(Cl)c1 was read as PHOSPHO1 block 72*, APOBEC3A inh -1, Tb MetRS inh 1, p-CIP stab down -5 and A3G deaminase -1.
Screening COC(=O)Cn1c2[n+](c3ccccc31)CC(O)CS2 (stereo not given) returned PHOSPHO1 block -7, APOBEC3A inh 0, Tb MetRS inh 0, p-CIP stab down -1 and A3G deaminase 0.
Screening O=C1CCCc2c1[nH]c1ccccc21 returned PHOSPHO1 block 28, APOBEC3A inh 0, Tb MetRS inh 0, p-CIP stab down 3 and A3G deaminase 1.
For O=C(CSc1nnc(-c2ccccc2)n1Cc1ccco1)NCc1ccc2c(c1)OCO2 the results were PHOSPHO1 block 60*, APOBEC3A inh 1, Tb MetRS inh 0, p-CIP stab down 3 and A3G deaminase -1.
CCn1c(CSCc2ccc(F)cc2)nnc1SCC(=O)NCc1ccccc1 was read as PHOSPHO1 block 64*, APOBEC3A inh 1, Tb MetRS inh -1, p-CIP stab down 2 and A3G deaminase -3.
CC1CCC/C(=C\Nc2ccc3c(c2)OCO3)C1=O (stereo not given) was read as PHOSPHO1 block 81*, APOBEC3A inh 8, Tb MetRS inh 0, p-CIP stab down -4 and A3G deaminase 4.
For COc1ccc(C(=O)NC2CC2)cc1OC1CCN(Cc2ccccc2)CC1 the results were PHOSPHO1 block 47, APOBEC3A inh -3, Tb MetRS inh 0, p-CIP stab down -6 and A3G deaminase -4.
Screening CCOC(=O)c1c(-c2ccsc2)csc1N returned PHOSPHO1 block 92*, APOBEC3A inh -1, Tb MetRS inh -1, p-CIP stab down -4 and A3G deaminase 1.
Screening CCOC(=O)c1cc(C#N)c(SCC(=O)c2cc(C#N)c(SC)nc2C)nc1C returned PHOSPHO1 block 73*, APOBEC3A inh -4, Tb MetRS inh 1, p-CIP stab down -10 and A3G deaminase -9.
`COc1ccc(N2CSC3=C(C#N)C(c4cccs4)CC(=O)N3C2)cc1` (stereo not given) gave PHOSPHO1 block 89*, Tb MetRS inh -1 and p-CIP stab down 0.
`Nc1c(Nc2ccccc2)c2ccccc2oc1=O` gave PHOSPHO1 block -7, APOBEC3A inh -3, Tb MetRS inh -1, p-CIP stab down 1 and A3G deaminase 1.
Screening O=C(CSc1nnc(-c2ccccn2)n1Cc1ccco1)c1ccc(-c2ccccc2)cc1 returned PHOSPHO1 block 77*, APOBEC3A inh -1, Tb MetRS inh -2, p-CIP stab down -4 and A3G deaminase -2.
Screening Cn1c(SCC(=O)NCC2CCCO2)nnc1-c1ccc(Cl)cc1 (stereo not given) returned APOBEC3A inh -2, Tb MetRS inh 0 and A3G deaminase -3.
`O=C(NNC(=S)NC(=O)c1ccccc1[N+](=O)[O-])c1ccccc1O` gave PHOSPHO1 block -16, APOBEC3A inh -4, Tb MetRS inh 0, p-CIP stab down -10 and A3G deaminase 1.
Screening CCC(C(=O)N1CCN(Cc2ccc3c(c2)OCO3)CC1)n1c(=O)[nH]c2ccccc2c1=O (stereo not given) returned PHOSPHO1 block 70*, APOBEC3A inh 0, Tb MetRS inh 0, p-CIP stab down -12 and A3G deaminase 3.
COC(=O)CC(=O)CSc1nc2c(cc1C#N)CCC2 was read as PHOSPHO1 block -59, APOBEC3A inh -2, Tb MetRS inh -2, p-CIP stab down -4 and A3G deaminase -3.
Screening O=C(CSc1nnc(COc2ccccc2)n1Cc1ccco1)c1ccc(F)cc1 returned PHOSPHO1 block 78*, APOBEC3A inh 0, Tb MetRS inh 0, p-CIP stab down -2 and A3G deaminase -1.
Screening Cn1c(Cc2ccccc2)nnc1SCC(=O)NC1CC1 returned PHOSPHO1 block 43, APOBEC3A inh -1, Tb MetRS inh 0, p-CIP stab down -1 and A3G deaminase -14.
`Cc1ccc(S(=O)(=O)Nc2c(Cl)c(Cl)c(O)c3ccccc23)cc1` gave PHOSPHO1 block 9, APOBEC3A inh -5, p-CIP stab down -1 and A3G deaminase 82*.
Screening Cn1c(=O)oc2cc(S(=O)(=O)N3CCN(Cc4ccc5c(c4)OCO5)CC3)ccc21 returned PHOSPHO1 block 72*, APOBEC3A inh 2, Tb MetRS inh 0, p-CIP stab down -8 and A3G deaminase -4.
`O=C1c2cccnc2-c2ncccc21` gave PHOSPHO1 block 42, APOBEC3A inh 1, Tb MetRS inh 0, p-CIP stab down 8 and A3G deaminase 0.
`CC(C)(C)OC(=O)N1CCc2onc(-c3ccccc3[N+](=O)[O-])c2C1=O` gave Tb MetRS inh 0.
Screening CCOC(=O)c1c(C)[nH]c(C(=O)COC(=O)Cn2cc(C(F)(F)F)ccc2=O)c1C returned APOBEC3A inh 0, Tb MetRS inh 0 and A3G deaminase -3.

Bioassay records deposited in PubChem BioAssay by several laboratories.
